Data reported in ChEMBL document CHEMBL1152618, “PET-compatible endothelin receptor radioligands: synthesis and first in vitro and in vivo studies” (Bioorg Med Chem, 2009).

Tests used:
[1] = target: T1, Endothelin receptor type B (Mus musculus, UniProt P48302); assay: Displacement of [125I]ET1 from endothelin B receptor in DBA mouse microsomes; design: species or system Microsome
T1 sequence (P48302 whole entry): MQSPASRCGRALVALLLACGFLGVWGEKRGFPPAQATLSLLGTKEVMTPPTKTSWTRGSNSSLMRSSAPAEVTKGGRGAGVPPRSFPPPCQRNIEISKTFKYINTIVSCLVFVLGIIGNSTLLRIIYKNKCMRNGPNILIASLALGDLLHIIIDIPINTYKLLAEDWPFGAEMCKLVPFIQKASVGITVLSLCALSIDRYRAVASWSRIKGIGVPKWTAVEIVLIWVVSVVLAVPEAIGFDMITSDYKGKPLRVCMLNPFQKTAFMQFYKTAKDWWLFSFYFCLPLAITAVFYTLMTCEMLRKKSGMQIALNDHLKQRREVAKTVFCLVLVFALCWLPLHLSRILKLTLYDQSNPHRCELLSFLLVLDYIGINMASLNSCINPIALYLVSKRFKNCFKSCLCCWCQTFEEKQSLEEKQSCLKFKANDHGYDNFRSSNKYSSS
Method in brief: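 Ventricular microsomes from DBA mice were prepared by homogenization and differential centrifugation in EDTA/HEPES/benzamidine buffers (pH 7.4). 10 µg membranes were incubated with 40 pM [125I]ET-1 and competitor (10 pM–100 µM) in Tris-HCl/154 mM NaCl/ascorbic acid (pH 7.4) at 37 °C for 4 h. Samples were filtered on GF/B and gamma counted. A two-site nonlinear fit gave the low-affinity IC50, which was converted to Ki by Cheng–Prusoff (KD 208 pM).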

[2] = Biodistribution in C57BL/6 mouse duodenal content assessed as drug uptake index at 0.3 to 1 mmol/kg, iv after 30 mins; type: ADME, organism-based; conditions: in vivo, 0.5 h, in the assay text read “0.3 to 1 nmol/kg” for “0.3 to 1 mmol/kg”
Method in brief: (§1)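 Adult C57BL/6 mice (male and female, 25–30 g), tail-vein cannulated under isoflurane/N2O/O2, allowed ~1 h recovery, conscious under light restraint. [18F]tracer 0.2–2.0 MBq (0.3–1.0 nmol/kg) given as iv bolus. Killed by iv pentobarbitone 200 mg/kg at 30 min. Duodenal contents were moved directly into weighed vials, and duodenal wall was blotted. Gamma counting. Uptake index = (cpm/g tissue)/(cpm injected/g body weight).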

[3] = Biodistribution in C57BL/6 mouse duodenal wall content assessed as drug uptake index at 0.3 to 1 mmol/kg, iv after 30 mins; type: ADME, organism-based; conditions: in vivo, 0.5 h, in the assay text read “0.3 to 1 nmol/kg” for “0.3 to 1 mmol/kg”; method in brief: as §1
[4] = system: Plasma; assay: Protein binding in Wistar rat plasma at 19 MBq; type: ADME, cell-free
Method in brief: (§2)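 Plasma from one anesthetized male Wistar rat (350 g), taken by cardiac puncture and stored at −20 °C overnight. 0.5 ml samples were incubated with 19 MBq [18F]tracer at 37 °C for 1, 2.5, 20 and 60 min. Protein was precipitated with ice-cold acetonitrile and centrifuged. Pellet and supernatant radioactivity were measured for protein binding. Supernatant was analyzed by gradient radio-RP-HPLC (C18, water/acetonitrile with 0.1% TFA).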

[5] = system: Plasma; assay: Stability in Wistar rat plasma assessed as compound remaining at 19 MBq; type: ADME, cell-free; method in brief: as §2
[6] = system: Rattus norvegicus; assay: Stability in Wistar rat assessed as compound remaining at 40 MBq, iv after 2.5 mins; type: ADME, organism-based; conditions: in vivo
Method in brief: (§3)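 Single rat given 40 MBq [18F]tracer as an iv tail-vein bolus. Blood (600–800 µl) was drawn from a tail-artery catheter at 2.5, 10, 20 and 60 min and centrifuged to plasma. Proteins were precipitated with ice-cold acetonitrile. Supernatant was spiked with 10 µg unlabeled reference and analyzed by radio-RP-HPLC.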

[7] = system: Rattus norvegicus; assay: Stability in Wistar rat assessed as compound remaining at 40 MBq, iv after 10 mins; type: ADME, organism-based; conditions: in vivo; method in brief: as §3
[8] = system: Plasma; assay: Stability in C57BL/6 mouse plasma assessed as compound remaining after 5 mins; type: ADME, cell-free
Method in brief: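 C57BL/6 mice (adult, both sexes) were prepared as for biodistribution and given [18F]tracer as a 100 µl tail-vein bolus. Killed by iv pentobarbitone at 5 or 20 min. Cardiac blood was centrifuged, and plasma from two mice was pooled. After acetonitrile protein precipitation, supernatant was spiked with 10 µg unlabeled reference and analyzed by radio-RP-HPLC.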

[9] = Drug level in C57BL/6 mouse bile at 6.6 MBq, iv after 3 to 4 mins; type: ADME, organism-based; conditions: in vivo
Method in brief: (§4)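 Female C57BL/6 mice (22–23 g) under isoflurane 2% anesthesia with tail-vein catheters were imaged two at a time in a quadHIDAC small-animal PET scanner. [18F]tracer (6.6 MBq in 100 µl, saline flush) was injected 30 s after acquisition start. List-mode data were collected for 2 h and reconstructed iteratively. Radioactivity (cps/ml) was read from ROIs over organs in five coronal planes.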

[10] = Drug level in C57BL/6 mouse urine at 6.6 MBq, iv after 5 to 60 mins; type: ADME, organism-based; conditions: in vivo; method in brief: as §4
[11] = system: Plasma; assay: Stability in plasma assessed as compound remaining after 20 mins

Which Ki [1] does the source give for `COc1ccc(C2(O)OC(=O)C(c3ccc4c(c3)OCO4)=C2Cc2cc(OC)c(OC)c(OCCOS(=O)(=O)c3ccc(C)cc3)c2)cc1` (stereo unspecified) here?
Its Ki is 1.26 nM.

Which Ki [1] does the source give for `COc1ccc(C2(O)OC(=O)C(c3ccc4c(c3)OCO4)=C2Cc2cc(OC)c(OC)c(OCCBr)c2)cc1` (stereo unspecified) here?
The Ki was 170 nM.

Which Ki [1] does the source give for `COc1ccc(C2(O)OC(=O)C(c3ccc4c(c3)OCO4)=C2Cc2cc(OC)c(OC)c(OCCF)c2)cc1` (stereo unspecified) here?
The Ki was 240 nM.

Which Ki [1] does the source give for `COc1cc(CC2=C(c3ccc4c(c3)OCO4)C(=O)OC2(O)c2ccc(OCCBr)cc2)cc(OC)c1OC` (stereo unspecified) here?
The Ki was 72 nM.

With `COc1cc(CC2=C(c3ccc4c(c3)OCO4)C(=O)OC2(O)c2ccc(OCCF)cc2)cc(OC)c1OC` (stereo unspecified) as the compound, how does the Ki [1] read?
The Ki was 98 nM.

What does the source list for `COc1ccc(C2(O)OC(=O)C(c3ccc4c(c3)OCO4)=C2Cc2cc(OC)c(OC)c(OCC[18F])c2)cc1` (stereo unspecified)?
Drug uptake [2]: 33; Drug uptake [3]: 9; PPB [4]: 4.6%; Stability [5]: Stable; Stability [6]: Stable; Stability [7]: Stable; Stability [8]: Stable; Drug uptake [9]: 6000 cps/ml; Drug uptake [10]: 200 cps/ml; Stability [11]: Stable

Which Ki [1] does the source give for `COc1cc(CC2=C(c3ccc4c(c3)OCO4)C(=O)OC2(O)c2ccc(OCCOS(=O)(=O)c3ccc(C)cc3)cc2)cc(OC)c1OC` (stereo unspecified) here?
Its Ki is 96 nM.
